For orientation: Ki means the dissociation constant of the complex between target and ligand, obtained from inhibition or displacement.

Peptide text beside a SMILES is read from it. * marks the point of attachment. X1 = N=C(N)NC/C=C/CN*

The target of assay [1] is T1, Proprotein convertase subtilisin/kexin type 6 (Homo sapiens, UniProt P29122).
T1 sequence (P29122 whole entry): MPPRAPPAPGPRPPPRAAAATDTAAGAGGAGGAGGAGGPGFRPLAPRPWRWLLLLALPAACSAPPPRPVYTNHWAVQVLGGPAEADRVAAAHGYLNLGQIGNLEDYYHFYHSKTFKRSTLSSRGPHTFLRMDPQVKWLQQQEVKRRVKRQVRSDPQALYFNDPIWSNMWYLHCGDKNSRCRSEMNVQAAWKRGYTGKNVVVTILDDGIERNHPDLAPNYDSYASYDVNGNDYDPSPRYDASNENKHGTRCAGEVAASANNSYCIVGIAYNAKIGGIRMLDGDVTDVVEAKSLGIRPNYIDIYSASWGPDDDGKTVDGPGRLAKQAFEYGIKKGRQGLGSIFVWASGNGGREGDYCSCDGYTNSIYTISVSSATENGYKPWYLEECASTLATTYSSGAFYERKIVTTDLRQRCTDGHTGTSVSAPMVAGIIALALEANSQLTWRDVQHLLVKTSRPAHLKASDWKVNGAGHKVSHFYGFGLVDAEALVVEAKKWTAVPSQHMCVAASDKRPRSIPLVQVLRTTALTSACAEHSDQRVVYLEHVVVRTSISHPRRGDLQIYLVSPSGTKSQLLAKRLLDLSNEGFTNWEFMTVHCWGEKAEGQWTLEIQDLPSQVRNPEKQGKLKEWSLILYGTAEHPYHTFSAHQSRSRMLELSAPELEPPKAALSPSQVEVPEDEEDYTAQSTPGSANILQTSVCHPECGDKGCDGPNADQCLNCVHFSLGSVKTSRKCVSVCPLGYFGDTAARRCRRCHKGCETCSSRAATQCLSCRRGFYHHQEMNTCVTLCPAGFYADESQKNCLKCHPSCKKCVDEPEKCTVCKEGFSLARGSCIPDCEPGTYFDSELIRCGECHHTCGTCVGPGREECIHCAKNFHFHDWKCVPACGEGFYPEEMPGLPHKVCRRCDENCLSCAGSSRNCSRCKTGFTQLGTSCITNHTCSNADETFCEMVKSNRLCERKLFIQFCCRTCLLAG
The assay can be described thus: Inhibition of human recombinant PACE4 expressed in drosophila schneider 2 cells using pyroGlu-Arg-Thr-Lys-Arg-AMC as substrate after 1 hr. The gist of the method: (§1)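 Human enzymes were expressed in Drosophila S2 cells and purified. Fluorogenic pyroGlu-RTKR-AMC was used at fixed concentration with varied inhibitor, 37 °C over 1 h. Buffers: furin, 100 mM Hepes pH 7.5, 1 mM CaCl2, 1 mM β-mercaptoethanol, 1.8 mg/mL BSA; PACE4 and PC7, 20 mM Bis-Tris pH 6.5, 1 mM CaCl2, 1.8 mg/mL BSA; PC2, same buffer at pH 5.7. Ki from IC50 (Cheng–Prusoff), or apparent Ki (Morrison) for tight binders. Triplicate, mean ± SD.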

Assay [2] concerns the target T2, Neuroendocrine convertase 2 (Homo sapiens, UniProt P16519).
T2 sequence (P16519 whole entry): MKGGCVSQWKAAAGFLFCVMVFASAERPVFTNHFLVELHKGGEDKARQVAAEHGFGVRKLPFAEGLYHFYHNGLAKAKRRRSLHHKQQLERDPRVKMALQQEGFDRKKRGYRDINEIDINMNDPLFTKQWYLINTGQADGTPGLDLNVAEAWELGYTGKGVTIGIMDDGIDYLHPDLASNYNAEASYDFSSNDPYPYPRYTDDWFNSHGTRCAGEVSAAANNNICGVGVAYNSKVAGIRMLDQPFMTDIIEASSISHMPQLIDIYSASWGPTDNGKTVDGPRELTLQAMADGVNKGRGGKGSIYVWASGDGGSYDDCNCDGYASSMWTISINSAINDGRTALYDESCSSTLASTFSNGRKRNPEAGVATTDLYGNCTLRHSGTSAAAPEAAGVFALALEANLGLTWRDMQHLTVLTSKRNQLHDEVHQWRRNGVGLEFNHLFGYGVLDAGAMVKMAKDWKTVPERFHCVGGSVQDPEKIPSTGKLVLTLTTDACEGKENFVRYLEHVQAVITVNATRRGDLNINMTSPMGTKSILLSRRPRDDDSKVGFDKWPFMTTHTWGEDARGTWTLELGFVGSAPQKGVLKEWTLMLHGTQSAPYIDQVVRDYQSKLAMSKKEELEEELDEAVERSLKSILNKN
The assay can be described thus: Inhibition of human PC2 expressed in drosophila schneider 2 cells using pyroGlu-Arg-Thr-Lys-Arg-AMC as substrate after 1 hr. The gist of the method: as §1

Consider `CC(=O)N[C@@H](CC(C)C)C(=O)N[C@@H](CC(C)C)C(=O)N[C@@H](CC(C)C)C(=O)N[C@@H](CC(C)C)C(=O)N[C@@H](CCCNC(=N)N)C(=O)N[C@H](C(=O)N[C@@H](CCCCN)C(=O)NC/C=C/CNC(=N)N)C(C)C` (Ac-LLLLRVK-X1), for which the results for the Ki in assay [1] and in assay [2] were 5.3 nM and 1.7 nM, respectively.

Values taken from ChEMBL document CHEMBL3112425, “Design, synthesis, and structure-activity relationship studies of a potent PACE4 inhibitor” (J Med Chem, 2014).
